For series [1], the target named is T1, Polyunsaturated fatty acid 5-lipoxygenase (Homo sapiens) (UniProt P09917).
T1 sequence (whole entry): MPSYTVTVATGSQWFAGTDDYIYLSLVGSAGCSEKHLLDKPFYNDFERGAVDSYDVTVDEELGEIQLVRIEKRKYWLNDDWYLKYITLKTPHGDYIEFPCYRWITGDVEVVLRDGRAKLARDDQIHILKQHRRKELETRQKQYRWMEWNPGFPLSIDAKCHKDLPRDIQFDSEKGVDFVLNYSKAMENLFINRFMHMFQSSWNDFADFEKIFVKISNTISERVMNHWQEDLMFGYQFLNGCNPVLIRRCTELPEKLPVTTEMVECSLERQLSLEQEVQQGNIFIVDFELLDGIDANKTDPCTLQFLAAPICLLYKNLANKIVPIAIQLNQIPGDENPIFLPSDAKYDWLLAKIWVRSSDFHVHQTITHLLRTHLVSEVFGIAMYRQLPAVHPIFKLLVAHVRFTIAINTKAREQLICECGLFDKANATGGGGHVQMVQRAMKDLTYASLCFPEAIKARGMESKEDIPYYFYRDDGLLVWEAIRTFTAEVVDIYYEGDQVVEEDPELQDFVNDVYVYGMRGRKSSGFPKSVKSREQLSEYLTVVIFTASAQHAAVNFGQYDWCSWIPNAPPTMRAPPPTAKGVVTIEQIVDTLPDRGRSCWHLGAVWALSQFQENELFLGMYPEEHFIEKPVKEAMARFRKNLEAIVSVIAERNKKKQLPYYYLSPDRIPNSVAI
Description: Ex vivo inhibition of 5-LO was determined by the measurement of A-23187-stimulated LTB4 production in dog blood at 9.0h, following intravenous administration at the dose of 1.0 mg/kg. Format: functional, organism-based. On the set-up: dose 1 mg/kg. The following applies: Canis lupus familiaris, target entry is the homologue from another species. In a few lines:
(§1)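 Dogs received a single iv dose. Whole blood was sampled at the stated time after dosing and stimulated ex vivo with calcium ionophore A23187. LTB4 was quantitated by radioimmunoassay. Percent inhibition was calculated against each animal's pre-dose LTB4 value. One to three experiments were run per dose.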

Series [2] deals with T1, Polyunsaturated fatty acid 5-lipoxygenase (Homo sapiens). Description: Ex vivo inhibition of 5-LO was determined by the measurement of A-23187-stimulated LTB4 production in dog blood at 0.5h, following intravenous administration at the dose of 1.0 mg/kg. The conditions noted are these: Canis lupus familiaris, target entry is the homologue from another species. Format: functional, organism-based. Set-up: dose 1 mg/kg. In a few lines: as §1

Series [3] has the same target. Description: Ex vivo inhibition of 5-LO was determined by the measurement of A-23187-stimulated LTB4 production in dog blood at 6.0h, following intravenous administration at the dose of 1.0 mg/kg. Type of series: functional, organism-based. Set-up: dose 1 mg/kg. The conditions noted are these: Canis lupus familiaris, target entry is the homologue from another species. In a few lines:
as §1

Series [4] has the same target. Description: Ex vivo inhibition of 5-LO was determined by the measurement of A-23187-stimulated LTB4 production in dog blood at 0.25h, following intravenous administration at the dose of 1.0 mg/kg. Type of series: functional, organism-based. Set-up: dose 1 mg/kg. The following applies: Canis lupus familiaris, target entry is the homologue from another species. In a few lines:
(§2)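 Dog ex vivo assay: compound given as a single iv dose. Whole blood drawn at set times after dosing was stimulated ex vivo with calcium ionophore A23187. LTB4 was quantitated by radioimmunoassay. Percent inhibition at each time point was calculated against the LTB4 value before dosing. n = 1–3 experiments per compound.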

Series [5] shares this target. Description: Ex vivo inhibition of 5-LO was determined by the measurement of A-23187-stimulated LTB4 production in dog blood at 0.08h, following intravenous administration at the dose of 1.0 mg/kg. Type of series: functional, organism-based. On the set-up: dose 1 mg/kg. The following applies: Canis lupus familiaris, target entry is the homologue from another species. In a few lines:
as §1

Series [6] can be described thus: Duration of action was defined as the period of time from maximum inhibition of A-23187-stimulated LTB4 formation to the time where 50% of maximum inhibition is reached. In a few lines: (§3)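 Dogs got a single iv or oral dose. Whole blood was drawn at set times afterwards and stimulated ex vivo with the calcium ionophore A23187. LTB4 was measured by radioimmunoassay, and inhibition was taken as the change from the pre-dose LTB4 value. DA, the time from maximum inhibition to 50% of maximum, was read graphically from the plot of percent inhibition vs time.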

In series [7] the target is T1, Polyunsaturated fatty acid 5-lipoxygenase (Homo sapiens). Description: Ex vivo inhibition of 5-LO was determined by the measurement of A-23187-stimulated LTB4 production in dog blood at 3.0h, following intravenous administration at the dose of 1.0 mg/kg. Type of series: functional, organism-based. On the set-up: dose 1 mg/kg. The conditions noted are these: Canis lupus familiaris, target entry is the homologue from another species. In a few lines: as §1

The target is the same in series [8]. Description: Ex vivo inhibition of 5-LO was determined by the measurement of A-23187-stimulated LTB4 production in dog blood at 24h, following intravenous administration at the dose of 1.0 mg/kg. Format: functional, organism-based. On the set-up: dose 1 mg/kg. The following applies: Canis lupus familiaris, target entry is the homologue from another species. In a few lines: as §1

For series [9] the target is unchanged. Description: Ex vivo inhibition of 5-LO was determined by the measurement of A-23187-stimulated LTB4 production in dog blood at 1.0h, following intravenous administration at the dose of 1.0 mg/kg. Format: functional, organism-based. Set-up: dose 1 mg/kg. The conditions noted are these: Canis lupus familiaris, target entry is the homologue from another species. In a few lines: as §1

For series [10] the target is unchanged. Description: Ex vivo inhibition of 5-lipoxygenase was determined by the measurement of A-23187-stimulated LTB4 production in dog blood at 0.5h, following intravenous administration at the dose of 1.0 mg/kg. Format: functional, organism-based. Set-up: dose 1 mg/kg. The conditions noted are these: Canis lupus familiaris, target entry is the homologue from another species. In a few lines:
as §1

For series [11] the target is unchanged. Description: Ex vivo inhibition of 5-lipoxygenase was determined by the measurement of A-23187-stimulated LTB4 production in dog blood at 6.0h, following intravenous administration at the dose of 1.0 mg/kg. Format: functional, organism-based. Set-up: dose 1 mg/kg. The conditions noted are these: Canis lupus familiaris, target entry is the homologue from another species. In a few lines: as §1

The target is the same in series [12]. Description: Ex vivo inhibition of 5-lipoxygenase was determined by the measurement of A-23187-stimulated LTB4 production in dog blood at 24h, following intravenous administration at the dose of 1.0 mg/kg. Format: functional, organism-based. Set-up: dose 1 mg/kg. The following applies: Canis lupus familiaris, target entry is the homologue from another species. In a few lines:
as §1

Series [13] shares this target. Description: Ex vivo inhibition of 5-lipoxygenase was determined by the measurement of A-23187-stimulated LTB4 production in dog blood at 0.08h, following intravenous administration at the dose of 1.0 mg/kg. Type of series: functional, organism-based. On the set-up: dose 1 mg/kg. The following applies: Canis lupus familiaris, target entry is the homologue from another species. In a few lines: as §1

For series [14] the target is unchanged. Description: Ex vivo inhibition of 5-lipoxygenase was determined by the measurement of A-23187-stimulated LTB4 production in dog blood at 9.0h, following intravenous administration at the dose of 1.0 mg/kg. Format: functional, organism-based. On the set-up: dose 1 mg/kg. The following applies: Canis lupus familiaris, target entry is the homologue from another species. In a few lines: as §1

For series [15] the target is unchanged. Description: Ex vivo inhibition of 5-lipoxygenase was determined by the measurement of A-23187-stimulated LTB4 production in dog blood at 0.25h, following intravenous administration at the dose of 1.0 mg/kg. Type of series: functional, organism-based. Set-up: dose 1 mg/kg. The conditions noted are these: Canis lupus familiaris, target entry is the homologue from another species. In a few lines:
as §2

Series [16] has the same target. Description: Ex vivo inhibition of 5-lipoxygenase was determined by the measurement of A-23187-stimulated LTB4 production in dog blood at 1.0h, following intravenous administration at the dose of 1.0 mg/kg. Type of series: functional, organism-based. Set-up: dose 1 mg/kg. The following applies: Canis lupus familiaris, target entry is the homologue from another species. In a few lines:
as §1

The nature of series [17]: Duration of action of 5-LO was defined as the period of time from maximum inhibition of A-23187-stimulated LTB4 formation to the time where 50% of maximum inhibition is reached. In a few lines: as §3

Each structure is given as a SMILES string. “And” between values parts separate entries of the source, which are not always exact repeats. Identical values can stand only once.

In general, inhibition refers to how much of the control response was suppressed. The low end stands for little suppression, the high end for strong suppression. Consider `NC(=O)N(O)CC1COc2cc(Oc3ccccc3)ccc2O1` (stereo unspecified), for which the inhibition in series [1] was found to be 9%; in series [2], 100%; in series [3] it was 1%; in series [4], 100%; in [5] it was 100%; in [7], 14%. Further, the inhibition stood at 2% in [8] and 98% in [9]. Further, the Duration of action in series [6] was 1.7 h.

Take `NC(=O)N(O)CC1COc2ccc(Oc3ccccc3)cc2O1` (stereo unspecified): the inhibition in series [10] worked out at 100%; in [11], 22%; in series [12], 4%; in [13] it was 100%; in series [14], 0%; in series [15] it was 100%. Besides, the inhibition in [16] stood at 100%. In series [6], this compound came in with a Duration of action of 4 h.

For `CCCCNC(=O)N(O)CC1COc2ccccc2O1` (stereo unspecified), the inhibition in series [10] came to 64%; in series [11] it was 0%; in series [13], 100%; in series [15], 100%; in series [16], 45%. The Duration of action in series [6] amounted to 0.7 h.

As to `NC(=O)N(O)CC1COc2ccc(Oc3ccc(F)cc3)cc2O1` (stereo unspecified), the inhibition in series [10] is 94%; in series [11], 63%; in series [12], 17%; in series [13], 94%; in [14], 34% and 48%; in [15], 98%. The inhibition in series [16] was determined as 92%. In addition, the Duration of action in series [6] was 8.2 h and 8.5 h.

For `CNC(=O)N(O)CC1COc2ccc(Oc3ccccc3)cc2O1` (stereo unspecified), the inhibition worked out at 98% in series [10]; 0% in [11]; 0% in series [12]; 100% in [13]; 9% in [14]; 100% in series [15]. Besides, the inhibition in [16] turned out to be 74%. In series [6], this compound came in with a Duration of action of 1.5 h.

For `CC(c1cc2ccccc2s1)N(O)C(N)=O` (stereo unspecified) [ZILEUTON], the inhibition in series [10] is 91%; in series [11], 56%; in [12] it was 27%; in series [13], 96%; in series [14] it was 47%; in series [15], 94%. The compound also had an inhibition in series [16] of 87%. Moreover, the Duration of action in series [6] was 8.5 h and 9.8 h.

On to `NC(=O)N(O)C[C@H]1COc2ccc(Oc3ccc(F)cc3)cc2O1`, for which the Duration of action in [17] is 8.4 h.

Take `NC(=O)N(O)C[C@@H]1COc2ccc(Oc3ccc(F)cc3)cc2O1`: the inhibition in series [1] turned out to be 0%; in series [3], 15%; in series [10], 100%; in [13], 100%; in series [15], 100%; in [16], 100%. In [8], this compound displayed an inhibition of 0%. For the same compound, in series [6], the Duration of action is 3.8 h and 3.7 h.

Source of the values: ChEMBL document CHEMBL1128345, “Derivatives of 2-[[N-(Aminocarbonyl)-N-hydroxyamino]methyl]-1,4- benzodioxan as orally active 5-lipoxygenase inhibitors” (J Med Chem, 1995).
